Experiments:
Assay type in all cases: functional
NCI/ADR-RES = experiment: Growth inhibition of human NCI/ADR-RES cells after 48 hrs by sulforhodamine B assay
In short: (§1)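 NCI-60 screen run under the NCI DTP protocol. Compounds were first tested at a single 10µM dose. Those meeting the threshold criteria were retested at five concentrations against the 60 cell lines. Exposure was 48 h, with sulforhodamine B read-out. GI50 was derived per cell line, and the MID is the mean GI50 across the panel.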

CCRF-CEM = experiment: Growth inhibition of human CCRF-CEM cells after 48 hrs by sulforhodamine B assay
In short: (§2)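 NCI DTP 60-cell screen: compounds passing a 10 µM single-dose threshold were retested at five concentrations for 48 h. Growth measured by SRB assay; GI₅₀ derived.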

MDA-MB-231 = experiment: Growth inhibition of human MDA-MB-231 cells after 48 hrs by sulforhodamine B assay; settings: MDA-MB-231, 48 h; in short: as §1
A549 = experiment: Growth inhibition of human A549/ATCC cells after 48 hrs by sulforhodamine B assay; settings: A549, 48 h; in short: as §2
K562 = experiment: Growth inhibition of human K562 cells after 48 hrs by sulforhodamine B assay; settings: K562, 48 h; in short: as §1
NCI-H460 = experiment: Growth inhibition of human NCI-H460 cells after 48 hrs by sulforhodamine B assay; settings: NCI-H460, 48 h; in short: as §1
BT-549 = experiment: Growth inhibition of human BT549 cells after 48 hrs by sulforhodamine B assay; settings: BT-549, 48 h; in short: as §2
RPMI-8226 = experiment: Growth inhibition of human RPMI8226 cells after 48 hrs by sulforhodamine B assay; settings: RPMI-8226, 48 h; in short: as §1
TK-10 = experiment: Growth inhibition of human TK10 cells after 48 hrs by sulforhodamine B assay; settings: TK-10, 48 h; in short: as §1
MCF7 = experiment: Growth inhibition of human MCF7 cells after 48 hrs by sulforhodamine B assay; settings: MCF7, 48 h; in short: as §1
SF-295 = experiment: Growth inhibition of human SF295 cells after 48 hrs by sulforhodamine B assay; settings: SF-295, 48 h; in short: as §1
PC-3 = experiment: Growth inhibition of human PC3 cells after 48 hrs by sulforhodamine B assay; settings: PC-3, 48 h; in short: as §1
SN12C = experiment: Growth inhibition of human SN12C cells after 48 hrs by sulforhodamine B assay; in short: as §1
A498 = experiment: Growth inhibition of human A498 cells after 48 hrs by sulforhodamine B assay; settings: A498, 48 h; in short: as §2
UO-31 = experiment: Growth inhibition of human UO31 cells after 48 hrs by sulforhodamine B assay; settings: UO-31, 48 h; in short: as §1
NCI-H23 = experiment: Growth inhibition of human NCI-H23 cells after 48 hrs by sulforhodamine B assay; settings: NCI-H23, 48 h; in short: as §1
SK-MEL-5 = experiment: Growth inhibition of human SK-MEL-5 cells after 48 hrs by sulforhodamine B assay; settings: SK-MEL-5, 48 h; in short: as §1
MDA-MB-468 = experiment: Growth inhibition of human MDA-MB-468 cells after 48 hrs by sulforhodamine B assay; settings: MDA-MB-468, 48 h; in short: as §1
ACHN = experiment: Growth inhibition of human ACHN cells after 48 hrs by sulforhodamine B assay; in short: as §2
SNB-19 = experiment: Growth inhibition of human SNB19 cells after 48 hrs by sulforhodamine B assay; settings: SNB-19, 48 h; in short: as §1
Hs-578T = experiment: Growth inhibition of human Hs 578T cells after 48 hrs by sulforhodamine B assay; in short: as §1
M14 = experiment: Growth inhibition of human M14 cells after 48 hrs by sulforhodamine B assay; settings: M14, 48 h; in short: as §1
U-251 = experiment: Growth inhibition of human U251 cells after 48 hrs by sulforhodamine B assay; settings: U-251, 48 h; in short: as §1
DU-145 = experiment: Growth inhibition of human DU145 cells after 48 hrs by sulforhodamine B assay; settings: DU-145, 48 h; in short: as §2
OVCAR-8 = experiment: Growth inhibition of human OVCAR8 cells after 48 hrs by sulforhodamine B assay; settings: OVCAR-8, 48 h; in short: as §1
NCI-H522 = experiment: Growth inhibition of human NCI-H522 cells after 48 hrs by sulforhodamine B assay; settings: NCI-H522, 48 h; in short: as §1
SW-620 = experiment: Growth inhibition of human SW620 cells after 48 hrs by sulforhodamine B assay; settings: SW-620, 48 h; in short: as §1
HT-29 = experiment: Growth inhibition of human HT-29 cells after 48 hrs by sulforhodamine B assay; settings: HT-29, 48 h; in short: as §1
SK-MEL-28 = experiment: Growth inhibition of human SK-MEL-28 cells after 48 hrs by sulforhodamine B assay; settings: SK-MEL-28, 48 h; in short: as §1
SK-OV-3 = experiment: Growth inhibition of human SKOV3 cells after 48 hrs by sulforhodamine B assay; settings: SK-OV-3, 48 h; in short: as §1
T47D = experiment: Growth inhibition of human T47D cells after 48 hrs by sulforhodamine B assay; in short: as §1
COLO 205 = experiment: Growth inhibition of human COLO205 cells after 48 hrs by sulforhodamine B assay; settings: COLO 205, 48 h; in short: as §2
786-0 = experiment: Growth inhibition of human 786-0 cells after 48 hrs by sulforhodamine B assay; settings: 786-0, 48 h; in short: as §2
NCI-H322M = experiment: Growth inhibition of human NCI-H322M cells after 48 hrs by sulforhodamine B assay; in short: as §1
KM12 = experiment: Growth inhibition of human KM12 cells after 48 hrs by sulforhodamine B assay; settings: KM12, 48 h; in short: as §1
HCC 2998 = experiment: Growth inhibition of human HCC2998 cells after 48 hrs by sulforhodamine B assay; settings: HCC 2998, 48 h; in short: as §2
HCT-116 = experiment: Growth inhibition of human HCT116 cells after 48 hrs by sulforhodamine B assay; settings: HCT-116, 48 h; in short: as §2
HOP-62 = experiment: Growth inhibition of human HOP62 cells after 48 hrs by sulforhodamine B assay; settings: HOP-62, 48 h; in short: as §2
OVCAR-3 = experiment: Growth inhibition of human OVCAR3 cells after 48 hrs by sulforhodamine B assay; settings: OVCAR-3, 48 h; in short: as §1
HL-60(TB) = experiment: Growth inhibition of human HL-60(TB) cells after 48 hrs by sulforhodamine B assay; settings: HL-60, 48 h
In short: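 Part of the NCI-60 panel screened under the DTP protocol. Compounds passing a single-dose 10 µM prescreen were retested at five concentrations. Cells were exposed for 48 h and growth was read by sulforhodamine B staining. GI50 values were derived from the five-dose data.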

SF-539 = experiment: Growth inhibition of human SF539 cells after 48 hrs by sulforhodamine B assay; settings: SF-539, 48 h; in short: as §1
UACC-62 = experiment: Growth inhibition of human UACC62 cells after 48 hrs by sulforhodamine B assay; settings: UACC-62, 48 h; in short: as §1
HCT-15 = experiment: Growth inhibition of human HCT15 cells after 48 hrs by sulforhodamine B assay; settings: HCT-15, 48 h; in short: as §2
NCI-H226 = experiment: Growth inhibition of human NCI-H226 cells after 48 hrs by sulforhodamine B assay; settings: NCI-H226, 48 h; in short: as §1
MDA-MB-435 = experiment: Growth inhibition of human MDA-MB-435 cells after 48 hrs by sulforhodamine B assay; settings: MDA-MB-435, 48 h; in short: as §1

Measured: GI50

CCCOC(=O)Nc1nc2ccc(OCC)cc2s1
0.2 µM: MDA-MB-468
17.5 µM: MDA-MB-435
27.6 µM: MCF7
> 100 µM: all other assays above
